{"source": "PubChem BioAssay AID573", "about": "(SRMLSC, 2007)", "note": "Out of some 65,000 compounds screened, about 1,400 (2.2%) were called active. The sample holds actives, similar compounds and a random draw of the others, so the mix is not that of the screen. A number with no mark means an inactive call.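 Rule for the calls: active = growth inhibition at or above a cutoff equal to the mean over every tested compound plus 3 SD (cut at about 60% in these data); inactive = the rest.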", "data": [{"assay": "growth inhibitors of E. coli tolC mutant, primary screen, strain BW25113 ΔtolC::kan, 384-well (AID 573)", "conditions": "OD615, stronger effect = higher value, screened at 10 µM (by protocol)", "outline": "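Test system: tolC-deleted E. coli BW25113; medium: LB with kanamycin 50 µg/mL; compound: single-point testing at 10 µM; incubation: 20 h compound exposure of bacteria at 37 °C; signal: OD at 615 nm; evaluation: growth inhibition in percent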", "values": [{"smiles": "NC(=O)C1CC=CCC1C(=O)OCC(Cl)=C(Cl)Cl", "note": "(stereo not drawn)", "growth inhibition": "3.92%"}, {"smiles": "Cc1ccc(OCC(=O)Nc2ccc(-c3nnc(-c4ccco4)o3)cc2)cc1", "growth inhibition": "-19.2%"}, {"smiles": "COc1ccc(Nc2oc(-c3ccccc3Cl)nc2C#N)cc1", "growth inhibition": "9.32%"}, {"smiles": "CCOc1ccccc1Oc1cn[nH]c1-c1ccc(OC)cc1O", "growth inhibition": "98.2% (active)"}, {"smiles": "COc1cccc(NC(=O)C2CCCN2C(=O)OCc2ccccc2)c1", "note": "(stereo not drawn)", "growth inhibition": "-9.18%"}, {"smiles": "N#CCCN1CCN(S(=O)(=O)c2ccc(S(=O)(=O)NC3CCCCC3)cc2)CC1", "growth inhibition": "-0.61%"}, {"smiles": "CCOC(=O)C1CCN(c2ncnc3c2oc2ccc(Br)cc23)CC1", "growth inhibition": "100% (active)"}, {"smiles": "O=C1CSC(c2cccc(F)c2)N1c1ccccc1F", "note": "(stereo not drawn)", "growth inhibition": "9.21%"}, {"smiles": "CCOc1ccc(Nc2oc(Cc3ccccc3)nc2C#N)cc1", "growth inhibition": "31.9%"}, {"smiles": "CCc1nnc(NC(=O)c2ccc(S(=O)(=O)NC3CCCCC3)cc2)s1", "growth inhibition": "18.5%"}, {"smiles": "O=c1oc2c(CN3CCCCC3)c(O)ccc2c2c1CCCCC2", "growth inhibition": "2.35%"}, {"smiles": "N#Cc1nc(COc2ccc(-c3ccccc3)cc2)oc1NCc1cccnc1", "growth inhibition": "88.7% (active)"}, {"smiles": "CCOC(=O)c1cc2cc(-c3c(C(=O)OCC)oc4cc(O)cc(O)c4c3=O)ccc2o1", "growth inhibition": "87.4% (active)"}, {"smiles": "CCOC(=O)CSc1nnc(-c2cccc(Br)c2)o1", "growth inhibition": "-4.64%"}, {"smiles": "Cc1cc(C)c(C#N)c(SCc2ccc3c(c2)OCO3)n1", "growth inhibition": "62.3% (active)"}, {"smiles": "Cn1c(=O)[nH]c(=O)c2c1nc(N(CCO)Cc1ccccc1)n2Cc1ccccc1Cl", "growth inhibition": "0.78%"}, {"smiles": "Cc1cccc2nc(CNc3ccc(F)cc3)cn12", "growth inhibition": "4.83%"}, {"smiles": "Cc1ccc(S(=O)(=O)N2CC(=O)Nc3ccccc32)cc1C", "growth inhibition": "-6.32%"}, {"smiles": "COc1cccc(N(CC(=O)NC2CCCC2)C(=O)Cn2nnc(-c3ccc(C)cc3)n2)c1", "growth inhibition": "-7.48%"}, {"smiles": "CCOC(=O)N1CCN(C(=O)c2cn(C)c3ccc(S(=O)(=O)N4CCCC4)cc3c2=O)CC1", "growth inhibition": "-22.7%"}, {"smiles": "CCCC(=O)N1c2ccccc2NC2=C(C(=O)CCC2)C1c1ccc(F)cc1", "note": "(stereo not drawn)", "growth inhibition": "55.5%"}, {"smiles": "c1ccc(Nc2nc(-c3ccncc3)cs2)nc1", "growth inhibition": "-16.7%"}, {"smiles": "O=C(CSc1nnc(-c2ccco2)n1CC1CCCO1)c1ccccc1", "note": "(stereo not drawn)", "growth inhibition": "-11.9%"}, {"smiles": "O=C(CSc1nc2ccccc2o1)N1CCN(c2ccccc2)CC1", "growth inhibition": "5.08%"}, {"smiles": "CCCCCCn1c(CN2CCCC(C)C2)nc2c1c(=O)n(C)c(=O)n2C", "note": "(stereo not drawn)", "growth inhibition": "60.7% (active)"}, {"smiles": "CCCCc1nc2ccccc2c(=O)n1NC(=O)c1c(O)c2cccc3c2n(c1=O)CC3", "growth inhibition": "34.2%"}, {"smiles": "Cc1cc(C)n(-c2nc(SCC(=O)N3CCCC3)c3c4c(sc3n2)CCCC4)n1", "growth inhibition": "85.9% (active)"}, {"smiles": "COc1ccc(S(=O)(=O)N2CCOCC2)cc1C(=O)Nc1nc2ccccc2s1", "growth inhibition": "-15.6%"}, {"smiles": "CCCCCCn1c(SCC(=O)c2ccccc2)nc2c1c(=O)[nH]c(=O)n2C", "growth inhibition": "14.9%"}, {"smiles": "COc1ccc(OC)c2c(N)c(C#N)c(C(F)(F)C(F)(F)F)nc12", "growth inhibition": "2.98%"}, {"smiles": "Cc1cc(NC(=O)CCC2COc3ccccc3O2)no1", "note": "(stereo not drawn)", "growth inhibition": "0.5%"}, {"smiles": "COc1ccc(-c2csc(N3CCN(Cc4ccc5c(c4)OCO5)CC3)n2)cc1", "growth inhibition": "5.4%"}, {"smiles": "O=c1c(-c2ccc3c(c2)OCCO3)c(C(F)(F)F)oc2cc(O)cc(O)c12", "growth inhibition": "11.4%"}, {"smiles": "NC(=O)c1ccccc1NC(=O)c1ccccc1F", "growth inhibition": "-2.79%"}, {"smiles": "O=c1c(-c2ccccc2)coc2c(CN3CCOCC3)c(O)ccc12", "growth inhibition": "-9.34%"}, {"smiles": "CCOc1ccc2nc(N3CCCN(C(=O)Nc4ccccc4C)CC3)c(C#N)cc2c1", "growth inhibition": "62.3% (active)"}, {"smiles": "CCCN(CCC)C(=O)C1c2ccccc2Oc2ccccc21", "growth inhibition": "17.6%"}, {"smiles": "COCC(C)n1c(SCc2ccc(C(=O)OC)o2)nc2ccccc2c1=O", "note": "(stereo not drawn)", "growth inhibition": "33.1%"}, {"smiles": "CCOC(=O)C1C(=O)C=C(c2ccc(OC)cc2)CC1c1ccco1", "note": "(stereo not drawn)", "growth inhibition": "85.4% (active)"}, {"smiles": "Cc1cc(NC(=O)CN2CCC(O)(c3cccc(F)c3)CC2)no1", "growth inhibition": "-18.6%"}, {"smiles": "CCN(CC)S(=O)(=O)c1cccc(C(=O)Nc2ccccc2)c1", "growth inhibition": "38.8%"}, {"smiles": "Cc1cc(C)nc(N2CCN(c3ncnc4c3oc3ccccc34)CC2)n1", "growth inhibition": "-15.7%"}, {"smiles": "N#Cc1nc(COc2ccc(Cl)cc2)oc1N1CCCC1", "growth inhibition": "7.84%"}, {"smiles": "O=C(Cn1nnc(-c2ccc3c(c2)OCO3)n1)NCc1ccco1", "growth inhibition": "7.12%"}, {"smiles": "Cc1nc(SC(C)C)[nH]c(=O)c1Cc1ccccc1", "growth inhibition": "0%"}, {"smiles": "O=C(Nc1nc(-c2ccncc2)cs1)C1COc2ccccc2O1", "note": "(stereo not drawn)", "growth inhibition": "36.7%"}, {"smiles": "CCOc1ccccc1NC(=O)C1CCN(S(=O)(=O)c2c(C)nn(C)c2C)CC1", "growth inhibition": "-6.48%"}, {"smiles": "Cc1cnc(NC(=O)CSc2nnc(-c3ccccc3)n2Cc2ccccc2)s1", "growth inhibition": "1%"}, {"smiles": "COc1cc2ccccc2cc1C(=O)Nc1ccc(S(=O)(=O)Nc2cc(C)on2)cc1", "growth inhibition": "78.6% (active)"}, {"smiles": "CCOc1ccccc1-n1c(SCC(=O)NCc2ccco2)nnc1-c1ccncc1", "growth inhibition": "-11.1%"}, {"smiles": "CCOC(=O)c1c(CN2CCOCC2)n(-c2ccccc2)c2ccc(O)cc12", "growth inhibition": "65.2% (active)"}, {"smiles": "Cc1c(C(=O)N2CCOCC2)[nH]c2ccc(OCc3ccccc3)cc12", "growth inhibition": "1.84%"}, {"smiles": "CCc1nnc(NS(=O)(=O)c2ccc(NS(=O)(=O)c3ccccc3)cc2)s1", "growth inhibition": "19%"}, {"smiles": "CCOC(=O)N1CCN(S(=O)(=O)c2ccc(C(=O)Nc3ccc(F)cc3F)cc2)CC1", "growth inhibition": "-4.51%"}, {"smiles": "Cc1nc(SCC(=O)Nc2cc(C)on2)c2c3c(sc2n1)CCCC3", "growth inhibition": "12.3%"}, {"smiles": "C=CCn1c(SCC(=O)Nc2nc3ccccc3s2)nnc1-c1ccccc1O", "growth inhibition": "87.9% (active)"}, {"smiles": "CCC(Oc1ccccc1)C(=O)NCc1cccnc1", "note": "(stereo not drawn)", "growth inhibition": "-6.02%"}, {"smiles": "O=C(O)c1ccc(NS(=O)(=O)c2cccc3nsnc23)cc1", "growth inhibition": "-25%"}, {"smiles": "Cc1cccc(NC(=O)CSC(N)=O)c1C", "growth inhibition": "-15.7%"}, {"smiles": "CCCCc1nc2c(=O)[nH]c3ccccc3c2o1", "growth inhibition": "-2.92%"}, {"smiles": "Clc1ccccc1CSc1nnc(-c2ccco2)c(-c2ccco2)n1", "growth inhibition": "9.86%"}, {"smiles": "CC(C)Cc1cc(C(=O)Nc2cc(Br)ccc2O)no1", "growth inhibition": "80.4% (active)"}, {"smiles": "COC(=O)COc1ccc(S(=O)(=O)Nc2ccc(NC(C)=O)cc2)cc1", "growth inhibition": "-1.6%"}, {"smiles": "CC(=O)c1sc2nc(SCC(=O)N3CCCCC3)[nH]c(=O)c2c1C", "growth inhibition": "8.81%"}, {"smiles": "CCOC(=O)C1CCN(C(=O)C2CCN(S(=O)(=O)N3CCCC3)CC2)CC1", "growth inhibition": "-4.22%"}, {"smiles": "COc1ccccc1N1CCN(C(=O)c2cc(-c3ccc(Br)cc3)on2)CC1", "growth inhibition": "63.8% (active)"}, {"smiles": "O=C(NCCCCO)C(F)(F)C(F)(F)C(F)(F)C(=O)NCCCCO", "growth inhibition": "-11%"}, {"smiles": "COc1ccc(N2CC(C)Cn3c2nc2c3c(=O)n(Cc3ccccc3F)c(=O)n2C)c(OC)c1", "note": "(stereo not drawn)", "growth inhibition": "13.4%"}, {"smiles": "COc1cc(C2C(C(=O)c3ccc(C)o3)=C(O)C(=O)N2CCc2ccccc2)ccc1O", "note": "(stereo not drawn)", "growth inhibition": "5.33%"}, {"smiles": "O=C(CSc1nnc(-c2ccco2)n1Cc1ccccc1)NC(=O)NCc1ccco1", "growth inhibition": "12.2%"}, {"smiles": "COCc1cc(C)nc(SCC(=O)Nc2cccc(C)c2)c1C#N", "growth inhibition": "-0.31%"}, {"smiles": "C=CCn1c(CSc2nc3ccccc3s2)nnc1SCC(=O)NCc1ccco1", "growth inhibition": "29.4%"}, {"smiles": "CCOC(=O)N1CCN(C(=O)C2CCN(c3ncnc4c3sc3cccc(F)c34)CC2)CC1", "growth inhibition": "32.2%"}, {"smiles": "CN(C)[C@@H]1C(=O)C(C(N)=O)=C(O)[C@@]2(O)C(=O)C3=C(O)c4c(O)ccc(Cl)c4[C@@H](O)[C@H]3C[C@@H]12", "growth inhibition": "100% (active)"}, {"smiles": "COc1ccc(Nc2cc(C)nc(-n3nc(C)cc3C)n2)cc1", "growth inhibition": "17.6%"}, {"smiles": "CCCC(=O)Nc1c(O)c2ccccc2[nH]c1=O", "growth inhibition": "-32.1%"}, {"smiles": "COc1ccc2c3c(c(=O)oc2c1OCC(=O)C(C)(C)C)CCCC3", "growth inhibition": "10.7%"}, {"smiles": "c1ccc2[nH]c(NCCN3CCOCC3)nc2c1", "growth inhibition": "-17.2%"}, {"smiles": "CC(=O)c1cnc(Nc2nc(C)c3cc(C)ccc3n2)nc1C", "growth inhibition": "-6.16%"}, {"smiles": "c1ccc(CSc2nnc(-c3ccco3)c(-c3ccco3)n2)cc1", "growth inhibition": "72.5% (active)"}, {"smiles": "CCCc1nnc(NC(=O)CN2C(=O)c3ccccc3S2(=O)=O)s1", "growth inhibition": "-16.8%"}, {"smiles": "CC(=O)Nc1ccc(-c2nn3c(C)nnc3s2)cc1C", "growth inhibition": "-9.56%"}, {"smiles": "C=C(C)COc1ccc(-c2n[nH]c(C)c2-c2ccccc2OC)c(O)c1", "growth inhibition": "88.4% (active)"}, {"smiles": "CCOCC(=O)Nc1sc2c(c1C(=O)OCC)CCCC2", "growth inhibition": "42.8%"}, {"smiles": "COc1ccc2c(c1)CCc1c(C(=O)Nc3c(C)n(C)n(-c4ccccc4)c3=O)noc1-2", "growth inhibition": "-4.64%"}, {"smiles": "c1ccc(CSc2nnc(-c3ccco3)n2Cc2ccccc2)cc1", "growth inhibition": "100% (active)"}, {"smiles": "C=CCn1c(N)c(C(=O)OCC(C)C)c2nc3ccccc3nc21", "growth inhibition": "30.8%"}, {"smiles": "CCCSc1nc2c(c(=O)[nH]c(=O)n2C)n1CCc1ccccc1", "growth inhibition": "5.24%"}, {"smiles": "Oc1c(C(c2ccccn2)N2CCOCC2)ccc2cccnc12", "note": "(stereo not drawn)", "growth inhibition": "29.8%"}, {"smiles": "C=CCn1cnc2scc(-c3ccccc3)c2c1=O", "growth inhibition": "6.35%"}, {"smiles": "COc1ccc(N2C(=O)CC(N3CCC(C(N)=O)CC3)C2=O)cc1", "note": "(stereo not drawn)", "growth inhibition": "-10.9%"}, {"smiles": "COc1cc(-c2noc(C3CCCN(S(=O)(=O)c4cccc(Cl)c4)C3)n2)cc(OC)c1OC", "note": "(stereo not drawn)", "growth inhibition": "35.2%"}, {"smiles": "Clc1ccc(Cn2ncc3c(NCc4cccnc4)ncnc32)cc1", "growth inhibition": "18.6%"}]}]}
